Here are results for four molecules from ChEMBL document CHEMBL4330106, “A new class of pentapeptide KISS1 receptor agonists with hypothalamic-pituitary-gonadal axis activation” (Bioorg Med Chem Lett, 2019).

Molecules are shown by their SMILES. Active and inactive are the calls of the source. Square brackets hold non-standard residues; d marks the D form. Peptide text beside a SMILES is read from it. Arg(Me) = CNC(=N)NCCC[C@H](N)C(=O)O; d4Pal = N[C@H](Cc1ccncc1)C(=O)O; azaGly = NNC(=O)O Bounds are passed on as bounds.

In general, EC50 refers to the midpoint of the concentration-response curve. A word on the solubility: it is the concentration that dissolves in the medium under given conditions. Read a low solubility as a poorly soluble substance. For orientation: half-life means the time needed for the level to fall by half in the phase considered. Low readings indicate fast loss, high ones slow loss.

The test system of series [1] is Rattus norvegicus. Briefly: Stimulation of plasma luteinizing hormone release in sc dosed Crl:CD(SD) rat administered as single bolus dose measured after 1 to 8 hrs. Type of series: functional, organism-based. The procedure, abridged:
(§1)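 Single subcutaneous bolus of 10, 100 or 1000 nmol/kg in 9-week-old male Crl:CD (SD) rats, n = 5, saline vehicle. Plasma LH measured 1, 2, 4 and 8 h post-dose. AUC0–8h (ng·h/mL) calculated per rat. One-tailed Williams' test versus vehicle; mean ± SD.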

Series [2] has as its target KiSS-1 receptor (Rattus norvegicus, UniProt Q924U1). Briefly: Agonist activity at rat KISS1R.
The nature of series [3]: Solubility of the compound in saline. It counts as physicochemical.
Series [4] can be described thus: Solubility of the compound in water. It counts as physicochemical.
For series [5], the target named is KiSS-1 receptor (Homo sapiens, UniProt Q969F8). As to the kind of experiment: Agonist activity at human KISS1R expressed in CHO cells assessed as increase in calcium mobilization measured at 2 secs interval for 2 mins by fluo-4 NW dye based FLIPR assay. Type of series: functional, cell-based. The procedure, abridged: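 Ligand-induced Ca2+ rise in CHO cells expressing human KISS1R, read on a fluorometric imaging plate reader (FLIPR); agonist potency reported as EC50 (nM).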
(A change in cytosolic calcium serves as a functional read-out for many receptors and channels.)

Series [6] has as its system Rattus norvegicus. As to the kind of experiment: Increase in plasma luteinizing hormone AUC (0 to 8 hrs) in Crl:CD(SD) rat at 100 nmol/kg, sc administered as single bolus dose. It counts as functional, organism-based. The procedure, abridged: as §1
The test system of series [7] is Rattus norvegicus. Briefly: Suppression of plasma testosterone level in Crl:CD(SD) rat at 5 to 20 nmol/hr administered via subcutaneous osmotic pumps measured after 6 days by radioimmunoassay. It counts as ADME, organism-based. The note with it: in vivo, sc, 144 h. The procedure, abridged:
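Five 9-week-old male Crl:CD (SD) rats per group received continuous subcutaneous infusion by osmotic pump for 6 days: leuprolide 2 nmol/h, or test peptide 5, 10, 20 nmol/h from 5–20 mM aqueous solution. Plasma testosterone measured by radioimmunoassay. Distilled-water control; Dunnett's test; mean ± SD.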

A short description of series [8]: Drug uptake in Crl:CD(SD) rat plasma administered via subcutaneous osmotic pumps every 1 hr after 6 days by LC/MS analysis. It counts as ADME, cell-free. The note with it: sc, 144 h. The procedure, abridged:
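9-week-old male Crl:CD (SD) rats (five per group) implanted subcutaneously with osmotic pumps of 5, 10 or 20 mM aqueous peptide, delivering 5, 10, 20 nmol/h for 6 days. Steady-state plasma measured by LC/MS after protein precipitation with organic solvent; mean ± SD.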

The nature of series [9]: Retention time of the compound by reverse-phase HPLC method. Type of series: physicochemical. Put shortly:
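RP-HPLC on C18 monolith column. Linear gradient of 0.1% TFA water / 0.1% TFA acetonitrile, A/B 95/5 to 35/65 over 10 min, 3.0 mL/min.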

The nature of series [10]: Stability in Sprague-Dawley rat serum assessed as parent compound remaining at 10 ug/ml measured after 5 mins by LC-MS/MS analysis. It counts as ADME, cell-free. The note with it: read-out: Stability. Put shortly: (§2)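 10 µL of 10 μg/mL aqueous peptide stock added to 990 μL pre-warmed SD rat serum (final 0.1 μg/mL), 37 °C. Aliquots taken at 0, 5, 15, 30, 60, 120 min. Quenched with formic acid/methanol and acetonitrile, centrifuged, internal standard added, quantified by LC/MS/MS. Result is percent remaining; n = 2.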

The nature of series [11]: Stability in Sprague-Dawley rat serum assessed as parent compound remaining at 10 ug/ml measured after 60 mins by LC-MS/MS analysis. It counts as ADME, cell-free. The note with it: read-out: Stability. The procedure, abridged: as §2
The nature of series [12]: Stability in Sprague-Dawley rat serum assessed as parent compound remaining at 10 ug/ml measured immediately by LC-MS/MS analysis. It counts as ADME, cell-free. The note with it: read-out: Stability. The procedure, abridged: as §2
Series [13] in a line: Stability in Sprague-Dawley rat serum assessed as parent compound remaining at 10 ug/ml measured after 120 mins by LC-MS/MS analysis. Type of series: ADME, cell-free. The note with it: read-out: Stability. Put shortly:
as §2

Series [14] in a line: Stability in Sprague-Dawley rat serum assessed as parent compound remaining at 10 ug/ml measured after 30 mins by LC-MS/MS analysis. Type of series: ADME, cell-free. The note with it: read-out: Stability. Put shortly:
as §2

Series [15] is described as follows: Stability in Sprague-Dawley rat serum assessed as parent compound remaining at 10 ug/ml measured after 15 mins by LC-MS/MS analysis. The note with it: read-out: Stability. It counts as ADME, cell-free. Put shortly:
as §2

A short description of series [16]: Half life in Sprague-Dawley rat serum at 10 ug/ml by LC-MS/MS analysis. Type of series: ADME, cell-free. Put shortly: as §2

Sequence of KiSS-1 receptor (Homo sapiens, UniProt Q969F8) (Q969F8 whole entry): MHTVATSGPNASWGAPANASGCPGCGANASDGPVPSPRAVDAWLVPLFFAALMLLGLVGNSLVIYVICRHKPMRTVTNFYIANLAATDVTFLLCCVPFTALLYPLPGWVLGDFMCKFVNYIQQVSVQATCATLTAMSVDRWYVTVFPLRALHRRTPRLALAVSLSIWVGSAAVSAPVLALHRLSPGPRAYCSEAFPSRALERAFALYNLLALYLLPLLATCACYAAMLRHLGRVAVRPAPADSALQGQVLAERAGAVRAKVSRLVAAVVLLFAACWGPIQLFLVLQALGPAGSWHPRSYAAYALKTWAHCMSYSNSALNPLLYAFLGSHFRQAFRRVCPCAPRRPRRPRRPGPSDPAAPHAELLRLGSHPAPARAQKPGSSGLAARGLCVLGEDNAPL
Sequence of KiSS-1 receptor (Rattus norvegicus, UniProt Q924U1) (Q924U1 whole entry): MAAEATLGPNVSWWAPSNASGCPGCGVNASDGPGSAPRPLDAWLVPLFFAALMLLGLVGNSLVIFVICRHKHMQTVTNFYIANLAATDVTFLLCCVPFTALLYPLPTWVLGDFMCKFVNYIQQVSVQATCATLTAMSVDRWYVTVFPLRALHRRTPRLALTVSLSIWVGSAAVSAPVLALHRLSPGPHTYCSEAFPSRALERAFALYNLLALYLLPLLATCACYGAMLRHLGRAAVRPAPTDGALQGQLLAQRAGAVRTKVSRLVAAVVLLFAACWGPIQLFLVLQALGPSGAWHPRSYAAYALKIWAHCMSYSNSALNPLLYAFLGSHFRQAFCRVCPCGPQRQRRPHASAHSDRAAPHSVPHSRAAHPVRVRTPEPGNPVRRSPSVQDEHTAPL

For `CNC(=N)NCCC[C@H](NC(=O)[C@H](CC(C)C)NC(=O)NNC(=O)[C@H](Cc1ccccc1)NC(=O)c1ccncc1)C(=O)N[C@@H](Cc1c[nH]c2ccccc12)C(N)=O`, the results for the Activity result with Rattus norvegicus [1] and in the series on Rattus norvegicus [7] were “Dose-dependent effect” and “Non-Toxic”, respectively. Also, the EC50 was found to be 1.2 nM on KiSS-1 receptor [2] and 0.068 nM on KiSS-1 receptor [5]. For the same molecule, the solubility was > 1000 µg/mL in series [3] and > 20000 µg/mL in series [4]. Besides, the outcome in the series on Rattus norvegicus [6] was Active. The Drug uptake result in series [8] was “Dose-dependent effect”. The molecule further came in with a Retention_time in [9] of 4.48 min.
`CNC(=N)NCCC[C@H](NC(=O)[C@H](CC(C)C)NC(=O)NNC(=O)[C@H](Cc1ccccc1)NC(=O)c1ccccc1)C(=O)N[C@@H](Cc1c[nH]c2ccccc12)C(N)=O`: in series [10], the remaining at 5 min, 10 ug/ml was 98%. Also, the solubility in series [3] was < 100 µg/mL; in series [4] it was < 10000 µg/mL. The remaining at 1 h, 10 ug/ml in [11] came out at 95%. For the same molecule, the remaining at 0 min, 10 ug/ml in [12] was determined as 100%. The EC50 at KiSS-1 receptor [5] came to 0.024 nM. In series [9], this molecule had a Retention_time of 6.29 min. For the same molecule, the remaining at 2 h, 10 ug/ml in [13] stood at 91%. The remaining at 0.5 h, 10 ug/ml in series [14] was found to be 99%. The remaining at 0.25 h, 10 ug/ml in series [15] worked out at 97%.
Take `CC(C)C[C@H](NC(=O)CNC(=O)[C@H](Cc1ccccc1)NC(=O)[C@H](CO)NC(=O)[C@H](CC(N)=O)NC(=O)[C@H](Cc1c[nH]c2ccccc12)NC(=O)[C@H](CC(N)=O)NC(=O)[C@@H](N)Cc1ccc(O)cc1)C(=O)N[C@@H](CCCNC(=N)N)C(=O)N[C@@H](Cc1ccccc1)C(N)=O` [KISSPEPTIN-10]: in series [10], the remaining at 5 min, 10 ug/ml was found to be 1.5%. For the same molecule, the remaining at 1 h, 10 ug/ml in series [11] was < 0.5%. Also, the remaining at 0 min, 10 ug/ml in series [12] came out at 100%. Besides, at KiSS-1 receptor [5], the EC50 was 0.087 nM. The remaining at 2 h, 10 ug/ml in [13] is < 0.5%. Further, in [16], the half-life at 10 ug/ml was < 5 min. Besides, the remaining at 0.5 h, 10 ug/ml in series [14] was < 0.5%. Besides, the remaining at 0.25 h, 10 ug/ml in series [15] was < 0.5%.
In the case of `CNC(=N)NCCC[C@H](NC(=O)[C@H](CC(C)C)NC(=O)NNC(=O)[C@H](Cc1ccccc1)NC(=O)[C@H](CO)NC(=O)[C@H](CC(N)=O)NC(=O)[C@@H](Cc1ccncc1)NC(=O)[C@H](N)Cc1ccc(O)cc1)C(=O)N[C@@H](Cc1ccccc1)C(N)=O` [KISS1-305] (H-[dY][d4Pal]NSF[azaGly]L[Arg(Me)]F-NH2), the remaining at 5 min, 10 ug/ml in [10] worked out at 98%. Also, the EC50 came to 0.17 nM on KiSS-1 receptor [2] and 0.27 nM at KiSS-1 receptor [5]. The remaining at 1 h, 10 ug/ml in series [11] stood at 89%. Also, the remaining at 0 min, 10 ug/ml in [12] turned out to be 100%. Moreover, in series [13], the remaining at 2 h, 10 ug/ml turned out to be 70%. In addition, the remaining at 0.5 h, 10 ug/ml in [14] was 95%. In [15], the remaining at 0.25 h, 10 ug/ml was found to be 97%.
